These results are taken from ChEMBL document CHEMBL5029200, “Imidazoline- and Benzamidine-Based Trypanosome Alternative Oxidase Inhibitors: Synthesis and Structure-Activity Relationship Studies” (ACS Med Chem Lett, 2022).

The test system of data set [1] is Trypanosoma brucei brucei. In words: Inhibition of recombinant Trypanosoma brucei brucei delta MTS TAO using ubiquinol as substrate measured at 40 uM after 2 mins by UV-vis spectrophotometry.
The nature of data set [2]: Inhibition of recombinant Trypanosoma brucei brucei delta MTS TAO using ubiquinol as substrate measured after 2 mins by UV-vis spectrophotometry.
Data set [3] can be described thus: Selectivity index, ratio of CC50 for HEK293 cells to EC50 for antitrypanosomal activity against bloodstream form trypomastigotes of wild type Trypanosoma brucei brucei Lister 427. Type of data set: toxicity. Conditions: human, read-out: Selectivity Index. In a few lines: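 Selectivity index = CC50 in HEK cells divided by EC50 against wild-type Lister 427. HEK cytotoxicity by resazurin assay. […] Both values from sigmoidal variable-slope nonlinear regression. n = 3.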

Data set [4] deals with Trypanosoma brucei brucei. The data set can be described thus: Inhibition of recombinant Trypanosoma brucei brucei delta MTS TAO using ubiquinol as substrate measured at 40 uM after 2 mins by UV-vis spectrophotometry.
Data set [5] relates to Trypanosoma brucei brucei. The data set can be described thus: Antitrypanosomal activity against bloodstream form trypomastigotes of wild type Trypanosoma brucei brucei Lister 427 assessed as reduction in parasite viability by resazurin-based assay. Type of data set: functional, organism-based. In a few lines:
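Monomorphic bloodstream-form trypanosomes grown in complete HMI-9 with 10% fetal bovine serum. Resazurin viability assay using 23 doubling dilutions of each compound, starting at 100 μM. EC50 obtained by nonlinear regression fitted to a variable-slope sigmoid. n = 3.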

Turning to `Cc1cc(O)cc(O)c1C(=O)NCCCOc1ccc(C(=N)N)cc1`, the inhibition in data set [1] came to 48%. The IC50 in data set [2] was over 40000 nM.
On to `Cc1cc(O)cc(O)c1C(=O)NCCCCCCOc1ccc(C#N)cc1`, for which the selectivity ratio in data set [3] is 6.6.
For the compound `C/C(=C\Cc1c(O)c(Cl)c(C)c(C=O)c1O)CC/C=C(\C)[C@@H]1CC(=O)C(C)(C)O1`, in data set [4], the inhibition was 100%.
On to `Cc1cc(O)cc(O)c1C(=O)NCCCCCCCCCCCCCCOc1ccc(C(=N)NO)cc1`, for which the selectivity ratio in data set [3] turned out to be 6.9.
As for `Cc1cc(O)cc(O)c1C(=O)NCCCCCCCCCCCCCCOc1ccc(C(=N)N)cc1`, in data set [3], the selectivity ratio is 10.7.
For `Cc1cc(O)cc(O)c1C(=O)NCCCCCCCCCCCCOc1ccc(C2=NCCN2)cc1`, the EC50 in data set [5] was determined as 1700 nM.

In general, inhibition refers to the drop in the measured response relative to a control, in per cent. As a reminder, the IC50 is the concentration needed to halve the response being measured. Broadly, the EC50 is the concentration at which the effect is half-maximal.
